High-throughput results as filed in PubChem.
The entries come from a sample that favours hits as a whole.
Insulin prom act – TRM-6 insulin promoter activation; activation, % at 2 µM; actives 0.81% (n = 130,000); TRM-6 cells (human fetal islet line), insulin promoter eGFP reporter, imaging; plate-scaled: unstimulated 0, stimulated control 100;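 active = activation at 2 µM above a set limit, confirmed on inspection of the cell images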;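 note: share of cells whose green reporter signal exceeds an intensity cutoff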
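System – TRM-6 insulin promoter–eGFP reporter cells · Probe or stimulus – 0.75 µM tamoxifen as reporter inducer · Dosing – single-point 2 µM compound dose · Incubation – tamoxifen pre-incubation 15 h overnight, then compound exposure 48 h at 37 °C · Measured by – fixed-cell fluorescence microscopy, eGFP plus Hoechst · Evaluation – percent GFP-positive cells normalized to per-plate controls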
An asterisk follows results filed as active.

SMILES	Insulin prom act
S=C(NCc1ccco1)N1CCC(c2nc3ccccc3o2)CC1	7.1
CCn1c(SCC(=O)c2cc(OC)ccc2OC)nnc1C1CC1	7.7
COc1ccc(CC(=O)NNc2ncnc3c2cnn3-c2ccc(C)cc2)cc1OC	-2.9
Cc1ccnc(NC(=O)CS(=O)(=O)Cc2ccccc2)c1	550.0*
CCC(CC)c1nnc(NC(=O)CS(=O)(=O)Cc2ccccc2)s1	-42.9
N#CCCn1cc(C(=O)Nc2ccccc2Br)c(-c2cccs2)n1	457.1*
CCOc1ccc(CCNC(=O)C(CCC(N)=O)NC(=O)OCc2ccccc2)cc1OCC (configuration not stated)	228.6*
O=C(/C=C/c1c(Cl)nc2ccccn12)Nc1ccc(F)cc1	-3.7
CCCCN1C(=O)C(O)(CC(=O)c2ccccc2OC)c2ccccc21 (configuration not stated)	-2.4
CCn1c(SCC(=O)NC2CCCc3ccccc32)nnc1-c1ccncc1 (configuration not stated)	-6.7
CCn1ncc(Br)c1C(=O)Nc1ccc(F)c([N+](=O)[O-])c1	238.5
CN1CCN(NS(=O)(=O)c2cccs2)CC1	2.6
Cc1ccc2nc(Cl)c3nnnn3c2c1	146.7
O=C(NC1CCCCC1)c1cc([N+](=O)[O-])[nH]n1	0.0
O=C(/C=C/c1ccc([N+](=O)[O-])s1)N1CCCCC1	327.8*
CCOC(=O)CC(NC(=O)Cn1nnc(-c2ccccc2)n1)c1ccc(OC)cc1 (configuration not stated)	-5.9
O=C(CCCSc1nc2ccccc2[nH]1)N1CCN(c2ccc([N+](=O)[O-])cc2)CC1	5.5
Cc1cc(=O)n2[nH]c(NCc3ccccc3F)nc2n1	0.0
Cc1nn2c(=O)nc3sc4c(c3c2[nH]c1=O)CCCC4	343.8
Cc1cc(=O)oc(C)c1C(=O)NCc1c(F)cc(F)cc1F	136.4*
COc1cccc(CNC(=O)CSc2ccc(-c3ccncc3)nn2)c1	0.0
COc1ccc(C(=O)NNC(=O)c2cccc(F)c2)cc1	0.0
Cc1cc(C)n2nc(CCc3ccccc3)nc2n1	0.0
Cc1ccc(C2CC(=O)c3cnn(-c4nc(C)cc(C)n4)c3C2)cc1 (configuration not stated)	131.0
Clc1ccc2c(c1)C(N1CCNCC1)Cc1ccccc1S2 (configuration not stated)	506.9*
SMILES	Insulin prom act
O=c1[nH]c(CS(=O)(=O)c2ccccc2)nc2ccccc12	5.6
CCOC(=O)N1CCN(CC(O)COc2ccc(C)cc2C(C)(C)C)CC1 (configuration not stated)	-7.4
Cc1nnc(-c2cnn(C)c2N)n1Cc1cccc(Cl)c1	-89.3
O=C(Cc1ccccc1)NN1C(=O)C2C3C=CC(C3)[C@@H]2C1=O (some centres not stated)	8.3
CCCN(CCC)S(=O)(=O)c1ccc(NC(=O)c2cc(C(=O)OC)cc([N+](=O)[O-])c2)cc1	0.0
O=C(CCCN1C(=O)c2ccccc2C1=O)NCc1ccco1	238.9
Clc1cccc2c1Sc1ccccc1CC2N1CCNCC1 (configuration not stated)	3.2
O=C(Nc1ccccc1)c1ccncc1	-5.7
O=C(O)CCC1=C2c3ccccc3CCN2C(=O)CC1	450.0*
CC(C)Sc1nc2ccccc2[nH]1	-77.8
Cc1[nH]n2c(=O)c3c(nc2c1-c1ccccc1)CCC3	-83.3
CCOC(=O)c1oc2ccccc2c1NC(=O)COC	123.1
Brc1cc2c(cc1/C=N/Nc1nc(N3CCCCC3)nc(N3CCCCC3)n1)OCO2	0.0
CN(C)c1ccc(/C=N/N=C/c2ccccc2O)cc1	3.3
Cc1ccc(-c2nc(C(=O)O)cs2)cc1	145.5
Cc1cc(NC(=O)CSc2nc3c([nH]c4ccccc43)c(=O)n2-c2cccc(C(F)(F)F)c2)no1	-5.3
Nc1c(C(=O)Nc2ccccc2)sc2nc(-c3ccco3)ccc12	-80.0
CS(=O)(=O)N(CC(=O)N1CCN(c2ccc(F)cc2)CC1)c1ccc(F)c(Cl)c1	0.0
CC1CCN(S(=O)(=O)c2ccc3c(c2)N(CC(=O)NCc2cccnc2)C(=O)CS3)CC1	128.6
Cc1ccnc(NCn2nnc3ccccc32)c1	7.1
Cc1ccc(OC(=O)CCC(=O)NC(C)c2ccccc2)cc1 (configuration not stated)	-8.3
COc1ccc(CC(=O)Nc2cccc(-c3ccc4nnc(C)n4n3)c2)cc1	0.0
O=C(CSc1ccc(-c2ccccc2)nn1)NCc1ccco1	443.8*
CCOc1ccc(NS(=O)(=O)c2ccc(OC)c(NC(=O)c3ccc4c(c3)OCCO4)c2)cc1	0.0
CC(c1ccccn1)N(CCN(C)C)C(=S)Nc1cccc(F)c1 (configuration not stated)	9.7
SMILES	Insulin prom act
CN1/C(=N\O)c2cccc3cccc1c23	6.7
COc1cc(/C=C2\N=C(c3c(-c4ccccc4)noc3C)OC2=O)ccc1OC(C)=O	0.0
O=C(NCc1ccccn1)c1c(Cl)cccc1Cl	-7.1
CCOc1ccc(N2C(=O)/C(=C\c3ccccc3OC)S(=O)(=O)C2c2cccc([N+](=O)[O-])c2)cc1 (configuration not stated)	6.9
O=C(O)c1ccc(COc2ccc(Cl)cc2)o1	7.7
COC(=O)c1cc(CNC(=O)c2cccc(Cl)c2Cl)ccc1OC	7.1
COc1cccc(Cn2cnc3c(NS(=O)(=O)c4cc(Cl)ccc4Cl)c(C)c(C)cc32)c1	4.2
COc1ccccc1/C=C1\S/C(=N/NC(=O)c2cccc(Br)c2)NC1=O	-7.7
O=C(c1ccccn1)N(Cc1ccco1)C1(C(=O)NC2CCCC2)CCCCC1	80.6*
Cc1ccc(CNC(=O)C(CCC(N)=O)NC(=O)OCc2ccccc2)cc1 (configuration not stated)	5.3
N#C/C(=C/c1cn(CC(=O)O)c2ccccc12)c1ccc(F)cc1	-2.9
Cc1cc(NCCO)c2ccccc2n1	-5.4
Cc1cc(-c2csc(NC(=O)c3ccc(C#N)cc3)n2)c(C)n1Cc1ccco1	-6.7
COc1cccc(C2CC(c3ccc(NS(C)(=O)=O)cc3)=NN2C(=O)c2ccccc2)c1OC (configuration not stated)	0.0
O=C(CN1C(=O)S/C(=C/c2cccnc2)C1=O)N1CCOCC1	-71.4
CN1\C(=C/C=C/C=C/C=[N+](C)C)C(C)(C)c2ccccc21	566.7*
CCCOc1ccc2c3c(c(=O)oc2c1OCCC)CCCC3	0.0
CCOC(=O)COc1ccc(C(=O)NC2CCCCC2)cc1	0.0
CCCCCNC(=O)c1cc(S(=O)(=O)N2CCCCC2)ccc1F	253.8*
COc1ccc2ccccc2c1C(=O)/C=C\c1ccoc1	-78.6
CCOC(=O)C(/C=C(\C#N)C(=O)OCC)=C(/N)N1CCN(c2ccccc2)CC1	-7.1
Cc1ccc2nc(C(=O)N3CCc4c([nH]c5ccccc45)C3c3ccccn3)cn2c1 (configuration not stated)	7.1
Cc1ccc2n(n1)c(=O)c(Cc1ccccc1)c([O-])[n+]2-c1ccccc1	2.6
COc1ccc2c(-c3ccccc3)cc(SCC(=O)NC(N)=O)nc2c1	8.3
C=CCn1c(-c2ccc(Cl)cc2)cnc1SC(C)C(=O)NC(N)=O (configuration not stated)	357.1*
SMILES	Insulin prom act
CC(C)(C(=O)c1ccccc1)/[N+]([O-])=C/c1ccc(Br)cc1	-6.7
CCOc1ccccc1NC(=O)CN(C)S(=O)(=O)c1cnc[nH]1	7.7
COc1cccc(NC(=O)c2cc(OC)c(OC)c(OC)c2Br)c1	0.0
COc1ccc(NC(=O)C(=O)N2N=C(C(C)C)CC2(O)C(F)(F)F)cc1 (configuration not stated)	-6.7
NC(=O)c1noc(C(=O)N(CC(=O)NC2CCCC2)Cc2ccc3c(c2)OCO3)c1N	456.3*
O=C(COC(=O)c1ccccn1)NC1CCCCC1	-2.9
Clc1ccccc1-c1nnc2sc(-c3cccs3)nn12	0.0
CCc1ccc(N2C(=O)CC(N3CCC(C(=O)OC)CC3)C2=O)cc1 (configuration not stated)	542.9*
